Screens (PubChem BioAssay)
NR2E3 ag-1 – inhibitors of NR2E3-RetCOR corepressor binding, primary screen, NR2E3 agonist project, biochemical, TR-FRET, GST-NR2E3, biotin-RetCOR. AID 2300, 2010. inhibition of corepressor binding, % at 4.78 µM. 1536-well. Photoreceptor-specific nuclear receptor (Homo sapiens), Q9Y5X4. 320,000 compounds, 0.12% hits;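 active = percent inhibition above the cutoff of mean plus 3 SD of all tested compounds, set per screening campaign, cut at about 20% in these data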;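 also: 0% = DMSO wells and 100% = biotin wells as full block of FRET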
Target sequence (Q9Y5X4 whole entry, looked up): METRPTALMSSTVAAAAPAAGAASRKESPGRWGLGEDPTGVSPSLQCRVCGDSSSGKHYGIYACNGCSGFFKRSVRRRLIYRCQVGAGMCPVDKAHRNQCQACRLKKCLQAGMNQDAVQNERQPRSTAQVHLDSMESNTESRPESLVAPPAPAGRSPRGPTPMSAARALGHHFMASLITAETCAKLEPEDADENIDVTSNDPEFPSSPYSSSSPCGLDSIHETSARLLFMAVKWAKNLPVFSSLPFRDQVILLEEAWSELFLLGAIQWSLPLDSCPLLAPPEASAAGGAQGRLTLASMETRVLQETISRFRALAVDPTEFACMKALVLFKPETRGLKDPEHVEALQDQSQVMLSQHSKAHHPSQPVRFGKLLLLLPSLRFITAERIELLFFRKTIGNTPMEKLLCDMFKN
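Test system – NR2E3–RetCOR corepressor complex · Quantity – NR2E3 fusion 1.35 nM · Buffer or medium – Tris pH 7.5 · Incubation – Compound–protein incubation for 5 h at 4 °C · Technique – TR-FRET, Eu(K)-anti-GST donor, streptavidin-D2 acceptor, ex 340, em 617/671 nm · Evaluation – percent inhibition of 671/617 nm emission ratio versus biotin and DMSO controls · Plate – 1536-well format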
Env fusion inh – inhibitors of HIV-1 Env-driven cell-cell fusion, primary screen, HeLa-JRFL effector, CEM21 target cells, luciferase | 360,000 compounds, 1.1% hits | inhibition, % at 12.3 µM | AID 651610, 2012;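 active = mean replicate inhibition score of at least 50 and every replicate individually at or above 50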;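 also: 0% = plate neutral controls and 100% = maraviroc near 300 nM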
NR2E3 ag-2 – NR2E3 agonists in two-hybrid cells, primary screen, cell-based, luminescence, CHO-S, Gal4-NCOR/VP16-NR2E3 | luciferase | 360,000 compounds, 0.35% hits | AID 602229, 2012 | inhibition of corepressor binding, % at 3.98 µM;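 active = inhibition above the mean of all tested compounds plus 3 SD, cut at about 70% in these data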;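 also: 0% = DMSO with NR2E3 transfected cells and 100% = cells lacking NR2E3 construct; higher means lower luciferase signal from less NR2E3 corepressor binding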
GAA850 FXN act – FXN promoter activators, primary screen, cell-based, luciferase luminescence, HEK293 lucGAA850. 360,000 compounds, 0.56% hits. HEK293 lucGAA850 FXN promoter luciferase reporter, 24 h; percent of 10 µM SAHA response. activation, % at 6 µM;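 active = activation above the average of all compounds screened plus 3 SD, cutoff fixed separately per campaign, cut at about 7.5% in these data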;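 also: 0% = DMSO wells and 100% = 10 µM SAHA wells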
V-ATPase pHluor – regulators of yeast V-ATPase proton pumping, primary screen, pHLuorin cytosolic pH fluorescence; 350,000 compounds, 0.37% hits; S. cerevisiae; response, % at 10 µM; in the data active = response mostly above about 7.3%, no sharp cut-off; inactive = mostly below about 5.4%; also: actives read high
GalR3 antag – GalR3 antagonists in HEK293 cells, primary screen, cell-based, fluorescence readout; Galanin receptor type 3 (Homo sapiens), O60755; HEK293 GalR3-CNG cAMP membrane potential fluorescence; galR3 body fused to GalR1 C-terminus; inhibition, % at 3 µM; 360,000 compounds, 0.44% hits;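 active = inhibition above the screen-wide average plus 3 SD, cut at about 13% in these data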;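 also: forskolin and galanin both at EC90 stimulate the cells; cAMP rise reported by CNG channel membrane potential dye signal; 0% = forskolin plus galanin with DMSO and 100% = forskolin alone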
Target sequence (O60755 1-299 limits assumed): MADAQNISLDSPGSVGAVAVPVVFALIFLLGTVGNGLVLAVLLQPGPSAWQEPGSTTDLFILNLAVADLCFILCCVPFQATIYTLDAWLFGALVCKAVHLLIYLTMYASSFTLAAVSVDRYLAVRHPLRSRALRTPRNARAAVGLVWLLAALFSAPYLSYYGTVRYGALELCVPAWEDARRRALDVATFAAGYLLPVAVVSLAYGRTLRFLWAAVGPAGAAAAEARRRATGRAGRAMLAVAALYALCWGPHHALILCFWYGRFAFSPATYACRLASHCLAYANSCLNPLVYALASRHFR
GAA30 FXN cntr – GAA30 FXN promoter activators, confirmation, counter-screen for GAA850 frataxin promoter activator project, cell-based, luminescence, HEK293, lucGAA30, triplicate. AID 588350, 2011. 1,900 compounds, 66% hits. shares compounds with GAA850 FXN act. activation, % at 6 µM. HEK293 lucGAA30 FXN promoter luciferase, 24 h; DMSO = 0%, 5 µM ipriflavone = 100%;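 active = mean activation above the mean of solvent-only control wells plus 3 SD, cut at about 22% in these data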;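 also: counterscreen of GAA850 promoter hits where activity marks nonselective or luminescence artifacts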
FXN GAA850 conf – FXN GAA850 promoter activators in reporter cells, confirmation, cell-based, luminescence, HEK293 lucGAA850, triplicate; 1,900 compounds, 86% hits; AID 588351, 2011; activation, % at 6 µM; shares compounds with GAA850 FXN act; HEK293 lucGAA850 FXN promoter luciferase reporter, 24 h; 100% = activation by SAHA;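 active = mean activation above a set limit taken from the primary screen, cut at about 8% in these data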;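 also: 0% = DMSO wells and 100% = 10 µM SAHA wells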
The depositor's hits bear a star; · = no result given; [ ] = remark or other dose. An excerpt weighted towards active compounds, which were near 2.2% of everything screened.

SMILES	NR2E3 ag-1	Env fusion inh	NR2E3 ag-2	GAA850 FXN act	V-ATPase pHluor	GalR3 antag	GAA30 FXN cntr	FXN GAA850 conf
CCCCNC(=O)N(O)C1N(/N=C/c2ccccc2F)C(=S)SC1(C)C (stereo not given)	-2	81*	-16	8.4*	1	-7	26*	7
C[C@@H]1CCCCO[C@H](CN(C)Cc2ccc(Cl)c(Cl)c2)[C@@H](C)CN([C@@H](C)CO)C(=O)c2cc(NC(=O)Cc3ccccc3)ccc2O1	·	-23[16.7 µM]	·	·	·	·	·	·
C[C@@H]1CN([C@@H](C)CO)C(=O)c2cc(C3=CCCCC3)cnc2O[C@@H]1CN(C)C(=O)c1ccccn1	·	-24[16.7 µM]	·	·	·	·	·	·
C/C=C/Cn1c(SCc2ccc(C)cc2)nc2c1c(=O)[nH]c(=O)n2C	-3	·	-1	8.7*	-1	0	23*	21*
C[C@H]1CN([C@@H](C)CO)C(=O)c2c(c3ccccc3n2C)-c2ccccc2CO[C@H]1CN(C)Cc1cccc(F)c1	·	67*	-25	12*	4	0	23*	9.9*
O=C(C[C@@H]1C[C@H]2c3cc(NC(=O)c4ccc5c(c4)OCO5)ccc3O[C@H]2[C@@H](CO)O1)NCc1cccnc1	·	-10[16.7 µM]	·	·	·	·	·	·
COc1ccc(OC)c(NC(=O)Cc2nn(C)c(=O)c3ccccc23)c1	1	·	38	-2	3	-2	·	·
Clc1ccc(-c2cn3cc(Br)ccc3n2)cc1Cl	17	-152	-170	8.2*	1	-3	71*	22*
O=C1[C@H]2[C@@H](c3ccc(F)cc3)N3C(=O)N(c4ccccc4)C(=O)[C@@]3(Cc3ccccc3)[C@H]2C(=O)N1C1CCCCC1	1	107*	-26	10*	-5	-6	23*	7
Nc1ccc2c(c1)C(=NO)c1cc([N+](=O)[O-])ccc1-2	·	-120	36	13*	0	-5	79*	35*
CCOC1=C2[C@H](c3ccc(CC)cc3)N(S(=O)(=O)c3ccc(C)cc3)C[C@H]2C(C#N)(C#N)C(C#N)(C#N)C1	·	-91	-7	·	·	-4	·	·
COc1cccc(C(=O)Nc2nnc(-c3ccccc3)s2)c1	·	-29	-86	8.0*	-2	-7	80*	35*
COc1ccc(-c2nc(C#N)c(NCCc3ccccc3)o2)cc1OC	-1	·	-62	8.2*	2	4	100*	34*
O=S(=O)(NCc1cccs1)c1ccc(Br)cc1	4	-27	-31	0	-1	0	·	·
COc1nc(N)nc(NC23CC4CC(CC(C4)C2)C3)n1	6	·	-20	9.2*	·	-5	57*	20*
CC(C)(C)[S@](=O)N1Cc2cc(C(=O)NCc3ccccc3F)nc(-c3cccc(-c4cccnc4)c3)c2[C@@H]1CCO	·	22[16.7 µM]	·	·	·	·	·	·
CCOc1ccc2cc(C#N)c(SCC(=O)N3CCOCC3)nc2c1	8	-172	-33	9.7*	-6	-6	133*	46*
C[C@@H]1CN([C@@H](C)CO)C(=O)c2cc(NC(=O)Cc3ccccc3)ccc2O[C@@H]1CN(C)C(=O)Nc1ccc(C(F)(F)F)cc1	·	-12[16.7 µM]	·	·	·	·	·	·
Cc1nonc1C(=O)N/N=C/c1ccc(O)c(O)c1	1	4	-19	9.4*	-4	-12	30*	8.4*
C[C@H](CO)N1C[C@H](C)[C@H](CN(C)CC2CCOCC2)Oc2ncc(C#Cc3ccccc3)cc2C1=O	·	6[16.7 µM]	·	·	·	·	·	·
Cc1c(N2C(=O)c3ccc(Br)cc3C2=O)c(=O)n(-c2ccccc2)n1C	4	-23	-7	0	3	-1	·	·
N#Cc1sc(NCc2cccc(Cl)c2)nc1Cl	-1	-2	-91	1	1	-13	·	·
COc1cccc(S(=O)(=O)Nc2ccc3c(c2)OC[C@@H](C)NC[C@H](C)[C@H](OC)CN(C)C3=O)c1	·	9[16.7 µM]	·	·	·	·	·	·
CCOc1ccccc1NC(=O)Nc1ccsc1C(=O)OC	4	-12	9	-1	5	-3	·	·
O=C(Nc1ccc2c(c1)[C@H]1C[C@@H](CC(=O)N3CCc4ccccc4C3)O[C@H](CO)[C@H]1O2)NC1CCCC1	·	13[16.7 µM]	·	·	·	·	·	·
SMILES	NR2E3 ag-1	Env fusion inh	NR2E3 ag-2	GAA850 FXN act	V-ATPase pHluor	GalR3 antag	GAA30 FXN cntr	FXN GAA850 conf
COc1ccc(N2C(=O)C3CCCN3C2c2ccc(Cl)cc2)cc1 (stereo not given)	2	-7	-8	1	-2	1	·	·
N#CCCN1CCN(C(=S)c2ccc(-c3cccc(Cl)c3)o2)CC1	1	·	-66	8.6*	3	-8	74*	31*
Cc1ccc(C(=O)Oc2coc(CSc3nnc(NC(=O)C4CC4)s3)cc2=O)cc1	-1	-4	-22	1	0	3	·	·
COc1ccc(S(=O)(=O)Nc2ccc3c(c2)CC(=O)N([C@H](C)CO)C[C@@H](C)[C@H](CN(C)C(=O)NC2CCCCC2)O3)cc1	·	-8[16.7 µM]	·	·	·	·	·	·
O=S(=O)(Nc1nc2ccccc2nc1N1CCN(c2ccccc2)CC1)c1ccc(F)cc1	5	19	25	8.0*	0	8	18	9.7*
COCC(=O)N1C[C@H](C)[C@H](OC)CN(C)C(=O)c2ccc(NS(C)(=O)=O)cc2OC[C@@H]1C	·	-5[16.7 µM]	·	·	·	·	·	·
COc1ccc(C2C=C(C34CC5CC(CC(C5)C3)C4)NC(=S)N2)cc1OC (stereo not given)	-4	·	-16	7.7*	0	6	10	11*
CCS(=O)(=O)N1Cc2ccccc2CC1C(=O)NCC12CC3CC(CC(C3)C1)C2 (stereo not given)	-1	86*	9	7.7*	-4	-3	13	8.3*
Cc1cc(NC(=O)c2ccc3nc(C)sc3c2)no1	2	·	-223	7.7*	4	4	111*	33*
C[C@@H]1CCCCO[C@@H](CN(C)S(C)(=O)=O)[C@H](C)CN([C@@H](C)CO)C(=O)c2cc(N(C)C)ccc2O1	·	-4[16.7 µM]	·	·	·	·	·	·
CC(C)OC(=O)CSc1nc(N)c(C#N)cc1C#N	-1	-12	-26	8.4*	-1	5	64*	29*
CC(=O)c1cc2c(C)c(C(=O)c3ccccc3)oc2cc1O	1	-124	-114	8.8*	3	0	122*	39*
